The record followed here is ChEMBL document CHEMBL1909594, “Synthesis of polyfunctionalized piperidone oxime ethers and their cytotoxicity on HeLa cells” (Bioorg Med Chem Lett, 2011).

Calls of active or inactive are those of the source. The rule behind the calls is not given here.

Experiment [1] deals with HeLa. The experiment in a line: cells. Type of experiment: functional, cell-based. Conditions: Homo sapiens, 24 h.
The subject of experiment [2] is HeLa. The experiment in a line: Ratio of camptothecin IC50 to compound IC50 for human HeLa cells. Type of experiment: functional.
For experiment [3], the system named is HeLa. Put plainly: Induction of apoptosis in human HeLa cells assessed as chromosomal condensation at 25 uM after 24 hrs using Hoechst staining method. Format: functional, cell-based. Summed up: (§1)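 HeLa cells at 1 × 10⁴ cells/well in 96-well plates, in three replicates, were treated and incubated overnight at 37 °C. Cells were washed twice with PBS and fixed in 4% paraformaldehyde in PBS for one day. They were stained with 1 µg/mL Hoechst 33342 for 20 min at room temperature. Nuclei were imaged by fluorescence microscopy at 360/470 nm excitation/emission.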

Experiment [4] concerns HeLa. The experiment in a line: Induction of apoptosis in human HeLa cells assessed as blebbing of cellular membrane at 25 uM after 24 hrs using Hoechst staining method. Format: functional, cell-based. Conditions: in the assay text read “by phase contrast microscopy” for “using Hoechst staining method”. The procedure, abridged: (§2)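 HeLa cells (ATCC) were grown in DMEM with 10% heat-inactivated FBS plus penicillin/streptomycin at 37 °C under 5% CO₂. Cells at 1 × 10⁵/well were exposed to compound for 24 h. Morphology changes were then examined by phase-contrast light microscopy against untreated cells.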

Experiment [5] relates to HeLa. The experiment in a line: Induction of apoptosis in human HeLa cells assessed as chromosomal fragmentation at 25 uM after 24 hrs using Hoechst staining method. Format: functional, cell-based. The procedure, abridged: as §1
For experiment [6], the system named is HeLa. Put plainly: Induction of apoptosis in human HeLa cells assessed as formation of apoptotic bodies at 25 uM after 24 hrs using Hoechst staining method. Type of experiment: functional, cell-based. Summed up: as §1
Experiment [7] deals with HeLa. Put plainly: Induction of apoptosis in human HeLa cells assessed as cell membrane rupture at 25 uM after 24 hrs using Hoechst staining method. Particulars: in the assay text read “by phase contrast microscopy” for “using Hoechst staining method”. Type of experiment: functional, cell-based. The procedure, abridged:
as §2

Experiment [8] relates to HeLa. Put plainly: Induction of apoptosis in human HeLa cells assessed as cytoplasm content release at 25 uM after 24 hrs using Hoechst staining method. Type of experiment: functional, cell-based. Conditions: in the assay text read “by phase contrast microscopy” for “using Hoechst staining method”. Summed up: as §2
In experiment [9] the test system is HeLa. The experiment in a line: Induction of apoptosis in human HeLa cells assessed as margination of chromation into horseshoe shaped structure at 25 uM after 24 hrs using Hoechst staining method. Format: functional, cell-based. Summed up:
as §1

The test system of experiment [10] is HeLa. Put plainly: Induction of apoptosis in human HeLa cells assessed as deformed nucleus/cytoplasm consistency at 25 uM after 24 hrs using Hoechst staining method. Type of experiment: functional, cell-based. Summed up: as §1
The subject of experiment [11] is HeLa. Put plainly: Induction of apoptosis in human HeLa cells assessed as fragmentation of nucleus at 25 uM after 24 hrs using Hoechst staining method. Format: functional, cell-based. Summed up:
as §1

`CO/N=C1\C[C@@H](c2ccc(F)cc2)N[C@@H](c2ccc(F)cc2)[C@@H]1C`: the IC50 (usually the concentration needed to halve the response being measured) in the experiment on HeLa [1] is 49.2 µM. The compound `CO/N=C1\C[C@@H](c2cccc(F)c2)N[C@@H](c2cccc(F)c2)[C@@H]1C` yielded an IC50 with HeLa [1] of 38.4 µM. `CO/N=C1\C[C@@H](c2ccc(C)cc2)N[C@@H](c2ccc(C)cc2)[C@@H]1C`: inhibition in the experiment with HeLa [1] was half-maximal at 81.6 µM (IC50). In turn, `CO/N=C1\C[C@@H](c2ccc(OC)cc2)N[C@@H](c2ccc(OC)cc2)[C@@H]1C` showed an IC50 with HeLa [1] of 154 µM. Still for that read-out and setting: then `CC[C@@H]1/C(=N/OC)C[C@@H](c2ccccc2)N[C@H]1c1ccccc1`, with 57.3 µM; and `CO/N=C1\C[C@@H](c2ccccc2)N[C@@H](c2ccccc2)[C@@H]1C(C)C`, with 49.5 µM.

Turning to `CO/N=C1/[C@@H](C)[C@H](c2cccc(F)c2)N[C@H](c2cccc(F)c2)[C@H]1C`, in the experiment on HeLa [1], the IC50 came to 37.9 µM. As to `CO/N=C1/[C@@H](C)[C@H](c2ccc(C)cc2)N[C@H](c2ccc(C)cc2)[C@H]1C`, the IC50 in the experiment with HeLa [1] is 54.9 µM. The IC50 values of the last two compounds are within 1.5-fold of each other.

Consider `CO/N=C1/[C@@H](C)[C@H](c2ccc(C(C)C)cc2)N[C@H](c2ccc(C(C)C)cc2)[C@H]1C`, for which the IC50 with HeLa [1] came to 51 µM.

For `CO/N=C1/[C@@H](C)[C@H](c2ccc(OC)cc2)N[C@H](c2ccc(OC)cc2)[C@H]1C`, in the experiment with HeLa [1], half-maximal inhibition (IC50) was put at 93.9 µM. Same read-out and setting: then `CCOc1ccc([C@H]2N[C@@H](c3ccc(OCC)cc3)[C@H](C)/C(=N/OC)[C@@H]2C)cc1`, with 98 µM; and `CO/N=C1\C[C@@H](c2ccc(Cl)cc2)N(C)[C@@H](c2ccc(Cl)cc2)[C@@H]1C`, with 36.3 µM; and `CO/N=C1\C[C@@H](c2ccc(F)cc2)N(C)[C@@H](c2ccc(F)cc2)[C@@H]1C`, with 40.7 µM. Regarding `CO/N=C1\C[C@@H](c2ccc(C)cc2)N(C)[C@@H](c2ccc(C)cc2)[C@@H]1C`, in the experiment on HeLa [1], the 50% inhibitory concentration (IC50) is 47.7 µM. The same measure, in the same setting: the figure for `CO/N=C1\C[C@@H](c2ccc(OC)cc2)N(C)[C@@H](c2ccc(OC)cc2)[C@@H]1C` is 80.6 µM; for `CC[C@@H]1/C(=N/OC)C[C@@H](c2ccccc2)N(C)[C@H]1c1ccccc1` it is 41.7 µM. Turning to `CO/N=C1\C[C@@H](c2ccccc2)N[C@@H](c2ccccc2)C1` (relative stereo), in the experiment with HeLa [1], 121 µM corresponded to half-maximal inhibition (IC50).

On to `CO/N=C1\C[C@@H](c2ccccc2)N[C@@H](c2ccccc2)[C@@H]1C` (relative stereo), for which it took 113 µM to reach half-maximal inhibition with HeLa [1] (IC50). Regarding `CO/N=C1\C[C@@H](c2ccc(Br)cc2)N[C@@H](c2ccc(Br)cc2)[C@@H]1C` (relative stereo), in the experiment with HeLa [1], the IC50 is 25 µM. Further, the “Ratio IC50” value in the experiment with HeLa [2] turned out to be 3. The outcome in the experiment on HeLa [3], in the experiment with HeLa [4], with HeLa [5], with HeLa [6], in the experiment on HeLa [7] and with HeLa [8] was Active. Besides, the result in the experiment on HeLa [9], in the experiment on HeLa [10] and in the experiment on HeLa [11] was Active.

As for `CO/N=C1\C[C@@H](c2ccc(Cl)cc2)N[C@@H](c2ccc(Cl)cc2)[C@@H]1C` (relative stereo), the midpoint of inhibition with HeLa [1], the IC50, lay at 49 µM. `CC[C@@]1(O)C(=O)OCc2c1cc1n(c2=O)Cc2cc3ccccc3nc2-1` [CAMPTOTHECIN] yielded an IC50 in the experiment with HeLa [1] of 8.93 µM. The same measure, in the same setting: the figure for `COc1cc([C@@H]2c3cc4c(cc3[C@@H](O[C@@H]3O[C@@H]5CO[C@@H](C)O[C@H]5[C@H](O)[C@H]3O)[C@H]3COC(=O)[C@H]23)OCO4)cc(OC)c1O` [ETOPOSIDE] is 23.3 µM.
